Sampled rows, rich in hits. Any-hit rate of the full collection: about 5.4%.
T cruzi inh – inhibitors of intracellular T. cruzi growth, primary screen, luminescence, NIH3T3 host cells | T. cruzi beta-gal in NIH3T3, 90 h | inhibition, % (no concentration beside the values) | actives 1.4% (n = 300,000) | AID 1885, 2009;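 active = mean inhibition across valid replicates above about 55%, limit read from the data; inconclusive = mean below that limit but half or more replicates reach it; inactive = mean below it, under half of replicates reach it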;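 also: signal also drops with host cell toxicity which is not excluded here; 0% = plate median of DMSO wells and 100% = zero luminescence signal; higher percent means less beta-gal luminescence so fewer parasites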
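Assay system: NIH/3T3 host cells with β-galactosidase reporter T. cruzi; input: 5,000 host fibroblasts per well; compound: single 50 nL compound addition per well in DMSO; timing: ≥90 h infection period, 3 h prior cell attachment; measured by: GalScreen β-gal luminescence, detergent lysis, 60 min; evaluation: percent inhibition of parasite-derived β-gal signal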
Mdm2-MdmX inh – inhibitors of human Mdm2-MdmX association, primary screen, cell-based, luminescence, split luciferase, SaOS-2, uHTS; SaOS-2 split-luciferase Mdm2/MdmX complementation; inhibition, % at 8 µM; actives 3% (n = 330,000);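 active = inhibition of at least 50% at 8 µM in the primary screen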
Target sequence (O15151 whole entry, looked up): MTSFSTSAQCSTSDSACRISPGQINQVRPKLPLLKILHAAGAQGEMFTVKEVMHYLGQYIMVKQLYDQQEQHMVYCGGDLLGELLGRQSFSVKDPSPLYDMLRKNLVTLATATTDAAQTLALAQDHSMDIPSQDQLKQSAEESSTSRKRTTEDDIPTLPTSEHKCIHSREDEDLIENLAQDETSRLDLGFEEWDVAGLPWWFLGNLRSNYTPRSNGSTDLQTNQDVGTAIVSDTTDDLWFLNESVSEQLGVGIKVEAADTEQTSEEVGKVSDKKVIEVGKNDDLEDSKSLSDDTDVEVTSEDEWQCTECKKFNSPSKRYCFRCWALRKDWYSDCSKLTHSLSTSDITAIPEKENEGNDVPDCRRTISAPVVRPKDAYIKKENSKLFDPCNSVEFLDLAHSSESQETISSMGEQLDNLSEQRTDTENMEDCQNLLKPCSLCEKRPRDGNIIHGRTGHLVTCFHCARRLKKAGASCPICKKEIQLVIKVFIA
Target sequence (Q00987 whole entry, looked up): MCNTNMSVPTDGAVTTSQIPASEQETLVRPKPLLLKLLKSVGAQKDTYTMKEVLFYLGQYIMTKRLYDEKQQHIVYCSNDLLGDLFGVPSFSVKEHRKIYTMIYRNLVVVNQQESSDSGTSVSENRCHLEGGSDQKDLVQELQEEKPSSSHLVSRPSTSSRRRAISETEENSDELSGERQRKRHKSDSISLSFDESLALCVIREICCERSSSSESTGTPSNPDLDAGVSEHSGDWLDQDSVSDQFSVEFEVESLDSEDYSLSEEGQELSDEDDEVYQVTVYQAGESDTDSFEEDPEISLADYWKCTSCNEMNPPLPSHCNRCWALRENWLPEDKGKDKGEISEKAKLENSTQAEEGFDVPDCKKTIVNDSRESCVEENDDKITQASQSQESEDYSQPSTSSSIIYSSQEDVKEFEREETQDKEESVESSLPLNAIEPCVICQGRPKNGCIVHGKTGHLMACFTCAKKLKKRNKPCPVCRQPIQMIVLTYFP
aSyn UTR inh – MLPCN primary screen, SNCA 5' untranslated region. alpha-synuclein 5'UTR reporter, inhibitor activity. inhibition, % (tested at 7.5 µM). actives 0.82% (n = 300,000). AID 1813, 2009; in the data active = inhibition above about 60%; inconclusive = no clear call, values can overlap the other calls;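 also: H4 neuroglioblastoma cells stably carrying SNCA 5'UTR luciferase fusion; 0% = DMSO wells and 100% = positive control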
CSC inhib – cancer stem cell viability inhibitors, primary screen, luminescence. cancer stem cell-like cells viability. inhibition, % at 7.5 µM. actives 1.1% (n = 300,000); in the data active = inhibition above about 75%; inconclusive = no clear call, values can overlap the other calls; tested in HMLE shEcad cells
SKKanGAS inh – S. pyogenes SKKanGAS growth inhibitors in kanamycin, primary screen, streptokinase expression inhibitor project, SKKanGAS strain, BacTiter-Glo luminescence; 6 h; inhibition, % at 7.5 µM; actives 1.3% (n = 300,000); AID 1662, 2009;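 active = mean replicate score, as percent of positive control median, at least 50; inconclusive = mean below 50 but one replicate at or above 50; inactive = mean and every replicate below 50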;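 also: strain carries kanamycin resistance gene driven by streptokinase promoter and grows in 40 µg/ml kanamycin; loss of luminescence reflects streptokinase promoter inhibition or plain growth inhibition; 0% = median of DMSO wells and 100% = positive control at its reference dose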
Mdm2 MdmX conf – Mdm2-MdmX complex disruptors, retested hits, confirmation, luminescence, single concentration; shares compounds with Mdm2-MdmX inh; Mdm2-MdmX binding, luminescent assay; inhibition, % at 8 µM; actives 55% (n = 10,000); AID 489028, 2010; in the data active = inhibition above about 40%
Full FLuc ctr – full-length luciferase signal inhibition, confirmation, counter-screen for Mdm2/MdmX interaction inhibitor project, cell-based, single concentration, SaOS-2; shares compounds with Mdm2-MdmX inh; SaOS-2 full-length luciferase counterscreen, luminescence; inhibition, % at 8 µM; actives 77% (n = 6,200); AID 504607, 2011;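 active = mean inhibition at 8 µM reaching about 37%, which flags the compound as non-specific, limit read from the data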;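 also: p53-null SaOS-2 cells with luciferase driven by a doxycycline-inducible promoter; compound on cells about two nights before reading with doxycycline added after day one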
The depositor's hits bear a star; ? = inconclusive; / = not tested or not shown.

SMILES	T cruzi inh	Mdm2-MdmX inh	aSyn UTR inh	CSC inhib	SKKanGAS inh	Mdm2 MdmX conf	Full FLuc ctr
CCOC(=O)c1[nH]c2ccc(OC)cc2c1NC(=S)N1CCN(c2ccccc2OC)CC1	11	52*	10	1	5	46*	69*
CC(C)NC(=O)NNC(=O)c1cc(COc2cc(Cl)cc(Cl)c2)on1	-2	13	8	-1	-2	/	/
Cc1ccc(NS(=O)(=O)c2ccc(-c3cnc(C4CC4)o3)cc2)cc1	-23	53*	-35	65	-17	51*	50*
Cc1ccc(S(=O)(=O)N(C)Cc2ccc(C(=O)N/N=C3\CC(=O)CC(C)(C)C3)cc2)cc1	13	27	-2	0	12	/	/
CCc1cc(=O)oc2cc3occ(C)c3cc12	-3	15	5	29	4	/	/
COc1ccc(CNc2ncc(-c3ccc(Br)cc3)n2C)cc1OC	17	2	1	/	4	/	/
CCCCCOC(=O)C1=C(C)NC(=O)NC1c1ccc2c(c1)OCO2 (stereo not given)	2	8	9	-11	4	/	/
Cc1ccc(/C=N/NC(=O)c2c(-c3ccccc3)noc2C)c(O)c1	5	65*	30	51	2	62*	31
COc1ccc(CNC(=O)[C@H](C)NC(=O)C2CCN(S(=O)(=O)c3ccccc3)CC2)cc1	-8	0	1	9	-10	/	/
Cc1cc(/C=N/NC(=O)c2cccs2)c(C)n1-c1ccccc1	11	93*	-19	22	2	88*	93*
CCc1c(C)sc(NC(=O)C2CC2c2ccccc2)c1C(N)=O (stereo not given)	6	57*	10	27	-9	73*	55*
Cn1c(-c2ccccc2)cc2c3no[n+]([O-])c3ccc21	73*	58*	-69	108*	35	73*	53*
CC1CCc2c(sc3ncn(CC(=O)N=Nc4c(O)[nH]c5ccccc45)c(=O)c23)C1 (stereo not given)	9	53*	29	1	1	-4	/
COCCN(C(=O)COC(=O)/C=C/c1nc2ccccc2s1)c1c(N)n(Cc2ccccc2)c(=O)[nH]c1=O	-30	64*	-20	14	16	39	/
COc1ccc(Nc2nc(N)nc(CCl)n2)cc1	52	87*	-38	-3	0	87*	52*
Cc1ccc(NC(=O)Cn2nnc(C(=O)NCc3cccs3)c2N)c(C)c1	-15	69*	4	-13	0	23	/
Cc1ccc(C(=O)N/N=C/c2cccc(OC(=O)/C=C/c3ccco3)c2)cn1	-15	16	-100	-2	10	/	/
CN(C)S(=O)(=O)c1ccc2nc(NC(=O)c3cccnc3)sc2c1	-11	0	-68	-12	0	/	/
Cc1cc(Br)ccc1NC(=O)c1sc2ncnc(N3CCN(c4ccccn4)CC3)c2c1C	10	59*	-4	1	-6	49*	59*
COc1ccc(C2CC(c3cccs3)=NN2C(=O)CSc2nc(=O)n3ccc(C)cc3n2)cc1 (stereo not given)	37	26	-19	-13	15	/	/
CCCCc1ccc(NC(=O)C(=O)NCCN2CCN(C(=O)c3ccc([N+](=O)[O-])cc3)CC2)cc1	23	6	25	14	1	/	/
O=C(N/N=C/c1ccc(Cl)c([N+](=O)[O-])c1)c1cc(-c2ccccc2)nc2ccccc12	4	100*	9	96*	13	8	/
Cc1ccc(C(NC(=O)C(C)C)c2cc([N+](=O)[O-])c3cccnc3c2O)cc1 (stereo not given)	7	57*	-29	144*	89*	51*	44*
COc1ccccc1/C=C/c1nc2ccc(OC(C)=O)cc2c(=O)o1	-6	-9	-3	-18	-7	/	/
Clc1ccc(-n2nnnc2Sc2ncnc3sccc23)cc1	-13	90*	30	-15	-9	74*	43*
SMILES	T cruzi inh	Mdm2-MdmX inh	aSyn UTR inh	CSC inhib	SKKanGAS inh	Mdm2 MdmX conf	Full FLuc ctr
C=CCC[C@H](Cc1ccc(F)cc1)C(=O)OC[C@H](Cc1c[nH]c2ccccc12)NC(=O)[C@@H](CC=C)CC(=O)N(CCO)Cc1ccccc1	/	87*	/	68	/	20	/
CCCN1CCN(C(=O)C2CCN(S(=O)(=O)c3c(C)noc3/C=C/c3ccc(C)cc3)CC2)CC1	33	58*	2	-17	28	15	/
O=[N+]([O-])c1cc(S(=O)(=O)O)cc([N+](=O)[O-])c1NN(c1ccccc1)c1ccccc1	5	7	3	6	4	/	/
C=CCOc1c(Br)cc(CNCCCN2CCOCC2)cc1OC	58*	17	2	-11	-3	/	/
Cn1nc(C(=O)Nc2cccc(S(=O)(=O)N3CCCC3)c2)c2ccccc2c1=O	/	54*	/	/	/	2	/
O=c1cc(-c2cccs2)oc2ccc(Cl)cc12	5	-72	-178	/	0	/	/
CCN(C[C@H]1N[C@@](CC)(C(=O)OC)[C@H]2C(=O)N(Cc3ccccc3)C(=O)[C@@H]12)S(=O)(=O)c1ccc(C)cc1	/	8	/	-4	/	/	/
O=C(c1cccc(Br)c1)N1CCN(S(=O)(=O)N2CCCCC2)CC1	-2	-13	15	/	-6	/	/
COc1cc(NC(=O)Cn2cnc3c(NCc4ccccc4)ncnc32)cc(OC)c1OC	/	10	/	/	/	/	/
CC[C@@H]1C=C(C(=O)O)[C@H](c2ccc(Cl)c(Cl)c2)N1S(=O)(=O)c1ccc(C)cc1	/	6	/	/	/	/	/
O=[N+]([O-])c1c(NCCCO)cc(Sc2nc3ccccc3s2)c2nonc12	31	99*	-3	-4	78*	56*	3
CN(CC(=O)Nc1cccc(F)c1)C(=O)Cn1cnc2c1c(=O)n(C)c(=O)n2C	-2	4	1	-10	-13	/	/
CCOC(=O)N1CCC(NC(=O)c2ccc3c(c2)N=C(CC)c2cc(C)ccc2S3)CC1	26	61*	9	54	33	69*	52*
COc1ccc(C(CCNC(C)c2ccccc2)C(C)C)cc1 (stereo not given)	43	55*	25	4	-3	30	/
Cc1[nH]c2ccccc2c1C(=O)COC(=O)c1ccc2c(=O)n3c(nc2c1)CCC3	-2	59*	30	2	93*	33	/
NC1=NC[C@H](Cc2ccccc2)N1CCCCC1CCCCC1	48	78*	-16	20	11	30	/
Brc1ccc(-c2nc(-c3ccccn3)no2)o1	8	2	80*	12	7	/	/
O=C(N/N=C/c1ccccc1)c1c(O)c2ccccc2[nH]c1=O	7	38	-26	19	20	/	/

High-throughput results (PubChem BioAssay)
